The record followed here is ChEMBL document CHEMBL1159127 (Bioorg Med Chem, 2010).

One may read the solubility as how much of the substance goes into solution per volume. In general, EC50 refers to the concentration that produces a half-maximal response. Read a high EC50 as a less potent agent. The solubility (thermodynamic) is the concentration in solution at equilibrium with solid.

Each structure is given as a SMILES string. Values after ≈ are worked out from the molar mass of the structure shown.

Data set [1] is described as follows: Aqueous solubility in phosphate buffer at pH 7.4. The class given is physicochemical. Put shortly: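 Thermodynamic solubility by the Avdeef–Testa approach. About 1 mg of ground compound went into 1.0 mL of 1/15 M phosphate buffer (pH 7.4) […], shaken 48 h at 25 °C, then filtered (0.22 µm). Filtrate was diluted in DMF and quantified by reversed-phase HPLC-UV (263–288 nm) against a calibration curve.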

The target of data set [2] is T1, Aryl hydrocarbon receptor (Homo sapiens, UniProt P35869).
T1 sequence (P35869 whole entry): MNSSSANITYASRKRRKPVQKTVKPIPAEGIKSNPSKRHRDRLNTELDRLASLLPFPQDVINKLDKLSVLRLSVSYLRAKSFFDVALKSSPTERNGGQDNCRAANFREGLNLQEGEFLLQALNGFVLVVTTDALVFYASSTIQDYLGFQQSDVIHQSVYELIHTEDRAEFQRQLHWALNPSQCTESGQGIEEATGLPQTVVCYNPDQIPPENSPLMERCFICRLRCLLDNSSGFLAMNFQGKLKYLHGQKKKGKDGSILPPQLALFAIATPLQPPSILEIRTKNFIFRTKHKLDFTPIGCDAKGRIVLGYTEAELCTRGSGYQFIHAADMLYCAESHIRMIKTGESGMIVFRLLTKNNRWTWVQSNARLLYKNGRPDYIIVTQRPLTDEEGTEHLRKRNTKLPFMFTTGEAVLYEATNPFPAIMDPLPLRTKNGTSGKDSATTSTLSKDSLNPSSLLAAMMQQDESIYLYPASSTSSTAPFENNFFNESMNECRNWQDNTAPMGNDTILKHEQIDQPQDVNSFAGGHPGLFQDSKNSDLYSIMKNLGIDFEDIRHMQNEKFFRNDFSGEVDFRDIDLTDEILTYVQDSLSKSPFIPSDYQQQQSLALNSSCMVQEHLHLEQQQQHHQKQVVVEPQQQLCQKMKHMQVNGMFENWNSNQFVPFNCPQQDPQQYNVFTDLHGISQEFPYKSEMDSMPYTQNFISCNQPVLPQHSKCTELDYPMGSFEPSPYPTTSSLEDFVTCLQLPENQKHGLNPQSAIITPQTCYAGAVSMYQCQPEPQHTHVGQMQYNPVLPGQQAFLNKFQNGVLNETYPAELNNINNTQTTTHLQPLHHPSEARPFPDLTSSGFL
As to the kind of experiment: Agonist activity at aryl hydrocarbon receptor in human MCF7 cells after 24 hrs CYP1A1-dependent EROD assay. The class given is functional, cell-based. Put shortly:
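MCF-7 cells in high-glucose D-MEM with 10% FBS, plated at 5×10^5 cells/mL, settled 4.5 h at 37 °C, then exposed to compound (3% DMSO in added portion) for 24 h. Washed cells were given ethoxyresorufin, dicoumarol and NADPH in PBS for 150 min at 37 °C. Triplicate; EC50 derived.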

The nature of data set [3]: Thermodynamic aqueous solubility in equal volume of ethyl alcohol and 1/15M phosphate buffer at pH 7.4. The following applies: 1:1 (v/v) ethyl alcohol / 1/15 M phosphate buffer. The class given is physicochemical. Put shortly:
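About 1 mg solid ground in agate mortar, suspended in 1.0 mL of a 1:1 mix of 1/15 M phosphate buffer (pH 7.4) and EtOH, shaken 48 h at 25 °C. Filtered (0.22 µm), filtrate diluted in DMF, quantified by reversed-phase C18 HPLC with UV at 263–288 nm against a calibration curve, corrected for dilution.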

Another data set has as its system MCF7. As to the kind of experiment: Toxicity in human MCF7 cells assessed as effect on cell viability after 24 hrs. The class given is cell-based. The note with it: mcf7, 24 h. Put shortly: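 Same MCF-7 plating and 24 h compound exposure as the EROD assay. Medium was then removed, cells were detached with 0.25% trypsin/EDTA and counted.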
Where [4] appears, read: phosphate buffer, read-out: solubility.

`O=C(NC[C@H](NS(=O)(=O)c1ccccc1)C(=O)O)c1ccc(N2CCC(NC3=NCCCN3)CC2)cc1`: the solubility in data set [1] (setting [4]) was less than 0.1 µg/mL.

As to `O=C(NC[C@H](NS(=O)(=O)c1ccccc1)C(=O)O)c1ccc(N2CCC(NC3=NCCCN3)CC2)c(F)c1`, the solubility in data set [1] (buffer) came to 0.6 µg/mL (≈ 1.1 µM).

Compound `O=C(NC[C@H](NS(=O)(=O)c1ccccc1)C(=O)O)c1ccc(N2CCC[C@H](N=C3NCCCN3)C2)cc1` had a solubility in data set [1] (buffer) of 3.5 µg/mL (≈ 6.62 µM).

With `Cc1cccc(C)c1-c1cc(=O)c2c(ccc3ccccc32)o1`, the EC50 in data set [2] is more than 10000 nM. For the same compound, in data set [3], the solubility (thermodynamic) was 1270 µg/mL (≈ 4230 µM). In addition, the Activity result with MCF7 is reported as “Non-toxic”.

On to `O=c1cc(-c2ccccc2F)oc2ccc3ccccc3c12`, for which a half-maximal response in data set [2] (EC50) required 330 nM. The compound further had a thermodynamic solubility in data set [3] of 153 µg/mL (≈ 527 µM). Besides, the Activity result in the data set with MCF7 is on record as “Non-toxic”.

Turning to `COc1ccccc1-c1cc(=O)c2c(ccc3ccccc32)o1`, in data set [2], it took 270 nM to reach a half-maximal effect (EC50). In data set [3], this compound returned a solubility (thermodynamic) of 45.8 µg/mL (≈ 151 µM). Besides, the Activity result in the data set on MCF7 was “Non-toxic”.

In the case of `O=c1cc(-c2ccccn2)oc2ccc3ccccc3c12`, the response in data set [2] was half-maximal at 450 nM (EC50). Further, the solubility (thermodynamic) in data set [3] was 299 µg/mL (≈ 1090 µM). Besides, the Activity result in the data set on MCF7 is “Non-toxic”.

In data set [2], `O=c1cc(-c2c(F)cccc2F)oc2ccc3ccccc3c12` returned a 50% effective concentration (EC50) of 200 nM. Also, the thermodynamic solubility in data set [3] stood at 248 µg/mL (≈ 804 µM). For the same compound, the Activity result in the data set on MCF7 is on record as “Non-toxic”.

Turning to `Cc1ccccc1-c1cc(=O)c2c(ccc3ccccc32)o1`, the EC50 in data set [2] was more than 10000 nM. Moreover, in data set [3], the thermodynamic solubility is 262 µg/mL (≈ 915 µM). Moreover, the Activity entry in the data set with MCF7 is given as “Non-toxic”.

In turn, `O=c1cc(-c2ccccc2)oc2ccc3ccccc3c12` [BETA-NAPHTHOFLAVONE] yielded a solubility (thermodynamic) in data set [3] of 84.6 µg/mL (≈ 311 µM). In the data set with MCF7, the Activity result was “Non-toxic”. Moreover, in data set [1] (setting [4]), the solubility was less than 0.15 µg/mL.
